In the library only some 3.1% were active in any assay of this set; here they are far more common.
HSF1 inhib: HSF1 inhibition | NIH3T3-HGL HSE-luciferase, MG132-induced, luminescence 8 h; hits give low values | activity change, negative = inhibition, % at 7.5 µM (by protocol) | 300,000 tested, 0.77% active;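 active means more than half of replicate wells show activity change below -50%, luminescence cut by over half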;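 further: luciferase reports HSF-1 transcriptional activity via heat shock element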
HKDC1 inh: inhibitors of human hexokinase HKDC1; inhibition, % at 20 µM; 340,000 tested, 0.16% active; Q2TB90; recombinant HKDC1, G6PDH/diaphorase resazurin coupled fluorescence;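 active means inhibition above about 35% when tested at 20 µM, limit read from the data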
Target sequence (Q2TB90 whole entry, looked up): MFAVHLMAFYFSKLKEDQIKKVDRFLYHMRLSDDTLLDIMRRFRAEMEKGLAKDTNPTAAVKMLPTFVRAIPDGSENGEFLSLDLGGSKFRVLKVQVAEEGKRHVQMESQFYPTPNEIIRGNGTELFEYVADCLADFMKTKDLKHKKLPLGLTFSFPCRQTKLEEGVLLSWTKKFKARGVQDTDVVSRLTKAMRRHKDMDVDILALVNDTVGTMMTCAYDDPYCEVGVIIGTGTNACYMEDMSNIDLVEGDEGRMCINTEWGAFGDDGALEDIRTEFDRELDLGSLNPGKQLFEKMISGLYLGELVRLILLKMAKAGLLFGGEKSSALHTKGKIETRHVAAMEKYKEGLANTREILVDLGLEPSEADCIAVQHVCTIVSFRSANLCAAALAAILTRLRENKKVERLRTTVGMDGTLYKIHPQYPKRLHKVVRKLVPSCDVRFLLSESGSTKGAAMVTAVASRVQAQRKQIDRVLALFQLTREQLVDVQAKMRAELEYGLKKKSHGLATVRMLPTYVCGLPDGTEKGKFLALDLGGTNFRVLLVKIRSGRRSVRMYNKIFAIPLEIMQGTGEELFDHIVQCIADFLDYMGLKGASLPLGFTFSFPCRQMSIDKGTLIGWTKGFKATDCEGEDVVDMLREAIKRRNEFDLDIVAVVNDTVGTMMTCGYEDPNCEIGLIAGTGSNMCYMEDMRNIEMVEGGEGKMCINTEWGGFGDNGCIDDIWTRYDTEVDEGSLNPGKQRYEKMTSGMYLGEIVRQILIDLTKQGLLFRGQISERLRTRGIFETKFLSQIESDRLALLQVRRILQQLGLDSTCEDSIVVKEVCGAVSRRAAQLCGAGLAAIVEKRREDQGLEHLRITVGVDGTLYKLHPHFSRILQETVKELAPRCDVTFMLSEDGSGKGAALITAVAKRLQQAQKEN
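Material – in-house recombinant HK5 (HKDC1) enzyme · Quantity – HKDC1 at 5 µg/mL · Buffer or medium – pH 8.0 Tris buffer with 10 mM MgCl2 · Reagent – glucose with 1 mM ATP · Dosing – single 20 µM dose · Times – reaction time 90 min, room temperature, protected from light · Technique – resorufin fluorescence at 613 nm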
Hsp70 activator: Hsp70 transcriptional activation, primary screen. AID 1203. HeLa Hsp70 promoter luciferase reporter, luminescence; scaled: vehicle 0, proteasome-inhibitor control 100%. 200,000 tested, 0.04% active. activation, % at 10 µM;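 active means activation above the mean across all tested compounds plus 3 SD, cutoff set per campaign, cut at about 5.5% in these data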
Tb hexokinase: T. brucei hexokinase 1 inhibition; 220,000 tested, 0.11% active; recombinant TbHK1, G6PDH-coupled NADH A340; inhibition, % at 10 µM;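 active means inhibition of 50% or more in the single-dose primary screen; inactive means inhibition below 50%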
HSF-1 act: increases HSF-1 driven luciferase reporter signal | 300,000 tested, 1.7% active | NIH3T3-HGL HSF-1 luciferase reporter, MG132, 8 h; 100% = twice DMSO control signal | activation, % at 9 µM | AID 504408;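 active means mean replicate activation of at least 50% with a set share of replicates each reaching 50%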
HSP90 refold inh: inhibitors of HSP90 luciferase refolding in rabbit reticulocyte lysate. luciferase refolding luminescence, 3 h. inhibition, % at 5.6 µM. 290,000 tested, 0.91% active;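 active means inhibition above the screen-wide mean plus 3 SD, computed separately per campaign, cut at about 16% in these data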;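 further: inhibitors lower the luminescence because luciferase stays unfolded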
Of the large screens only hits and unclear results are named; the others gave an inactive call.

Nc1c(C(=O)CSc2nc3ccccc3o2)c(=O)[nH]c(=O)n1C1CC1	none (no result: HSF1 inhib, Hsp70 activator, Tb hexokinase, HSF-1 act, HSP90 refold inh)
COCCCN1C(=O)c2ccc(C(=O)Nc3cccc(OC)c3)cc2C1=O	none
Cc1ccc(S(=O)(=O)N2CCN(C(=O)COC(=O)/C=C/c3ccc(OC(F)F)cc3)CC2)cc1	none (no result: HSF1 inhib, Hsp70 activator, Tb hexokinase, HSF-1 act, HSP90 refold inh)
CCOC(=O)C1=C(COC(=O)c2ccc(Cl)nc2)NC(=O)NC1C (centres undefined)	none (no result: HSF1 inhib, Hsp70 activator, Tb hexokinase, HSF-1 act, HSP90 refold inh)
COC(=O)Cc1[nH]n(-c2nc3ccccc3s2)c(=O)c1C(C)=Nc1ccc(Cl)cc1	HSF1 inhib -68 (no result: Hsp70 activator)
Brc1ccc(-c2cn3c(n2)SCC3)cc1	HSF-1 act 63
Cc1ccc(S(=O)(=O)/N=C(\c2ccccc2)N(C)S(=O)(=O)c2ccccc2)cc1	none
O=C(C1CC(=O)N(c2ccc3c(c2)OCCO3)C1)N1CCCC(C(F)(F)F)C1 (centres undefined)	none (no result: Hsp70 activator, Tb hexokinase, HSP90 refold inh)
c1ccc2c(c1)OCC(c1csc3ncnc(N4CCOCC4)c13)O2 (centres undefined)	HSF1 inhib -56.6
CC1CCc2nc(NC(=O)Cc3cccs3)sc2C1 (centres undefined)	none
Cc1[nH]n(-c2ccccc2)c(=O)c1C(C[N+](=O)[O-])c1ccc(Cl)cc1 (centres undefined)	HSF-1 act 133
COC(=O)C1=C(C(=O)OC)[C@@H]2N(Cc3ccccc3)c3ccccc3[C@@]23C[C@@H](C(=O)OC)N(C(=O)c2ccc(Br)cc2)C3=N1	HSF1 inhib -68 (no result: Hsp70 activator, Tb hexokinase)
CCC(C)c1ccc(NC(=O)Nc2cccnc2)cc1 (centres undefined)	none (no result: Hsp70 activator, Tb hexokinase)
COc1ccccc1C(=O)Nc1nnc(SCC(=O)NCc2ccco2)s1	none (no result: Hsp70 activator, Tb hexokinase)
COc1ccc(C2=NN(C(=O)c3cccs3)C(c3ccccc3O)C2)cc1 (centres undefined)	none
S=c1[nH]nc(-c2ccccc2)n1/N=C/c1ccc(-c2ccccc2Cl)o1	HSF-1 act 150.9
CCOC(=O)c1cocc1C(=O)O	none (no result: HSF1 inhib, Hsp70 activator, Tb hexokinase, HSF-1 act, HSP90 refold inh)
Cc1ccc(S(=O)(=O)N2CCCC(C(=O)NCCc3ccc4c(c3)OCO4)C2)cc1 (centres undefined)	HSF1 inhib -68.5
C=CCN1c2ccccc2[C@]23C[C@@H](C(=O)OC)N(C(=O)c4ccc(Br)cc4)C2=NC(C(=O)OC)=C(C(=O)OC)[C@H]13	HSF1 inhib -69 (no result: Hsp70 activator, HSP90 refold inh)
NC(=O)c1ccsc1NC(=O)CCc1ccccc1	none (no result: Hsp70 activator, Tb hexokinase)
Cc1[nH]n(-c2ccccc2)c(=O)c1C(C[N+](=O)[O-])c1ccc(F)cc1 (centres undefined)	HSF-1 act 282
Cc1cccc(C(=O)NC2C(=O)NNC2c2ccc(Cl)cc2)c1 (centres undefined)	none
COc1ccc(-c2[nH]ncc2CN2CCN(C3CCCCC3)C(=O)C2)cc1F	HSF-1 act 56.3
CN(C)S(=O)(=O)c1cccc(NC(=S)NC23CC4CC(CC(C4)C2)C3)c1	none (no result: Hsp70 activator, Tb hexokinase)
O=C(Nc1ccccc1)c1ccc2nc(-c3ccco3)c(-c3ccco3)nc2c1	HSF-1 act 56
COc1ccc(N=C2C(=Nc3ccc(OC)cc3)N(c3ccc(OC)cc3)C(=S)N2C(=O)c2ccc(OC)cc2)cc1	HSF-1 act 65
O=C(O)c1cccc(-c2ccccc2)c1O	none (no result: HSF1 inhib, Hsp70 activator, Tb hexokinase, HSF-1 act, HSP90 refold inh)
O=C(O)c1cc(-c2cccc3ccccc23)nc2ccccc12	HSF1 inhib -88 (no result: Hsp70 activator, Tb hexokinase)
CC(=O)Nc1ccc(CCCCc2ccc(NC(C)=O)cc2)cc1	none (no result: HSF1 inhib, Hsp70 activator, Tb hexokinase, HSF-1 act, HSP90 refold inh)
COc1cc(/C=C/C(=O)O)cc(S(=O)(=O)Nc2ccc3nc(C)sc3c2)c1OC	HSP90 refold inh 16.9 (no result: Hsp70 activator)
COc1ccc(NC(=O)CN2CCc3ccccc3C2)cc1	none (no result: HSF1 inhib, Hsp70 activator, Tb hexokinase, HSF-1 act, HSP90 refold inh)
CC(=O)N1CCN(S(=O)(=O)c2cccc(C(=O)NNC(=O)c3ccc(Br)cc3)c2)CC1	none (no result: HSF1 inhib, Hsp70 activator, Tb hexokinase, HSF-1 act, HSP90 refold inh)
Cc1cnc(NC(=O)Cc2c[nH]c3ccccc23)s1	none
O=C(CC(=O)c1ccccc1)Nc1ccc2c(c1)OCCO2	HSF-1 act 53.9

Bioassay records deposited in PubChem by several laboratories.
